Experimental findings from ChEMBL document CHEMBL3763092, “Design and synthesis of pyrrolobenzodiazepine-gallic hybrid agents as p53-dependent and -independent apoptogenic signaling in melanoma cells” (Eur J Med Chem, 2016) are described below.

Activity calls are given as the source filed them. The rule behind the calls is not given here.

Series [1] has as its system A-375. As to the kind of experiment: Induction of reactive oxygen species generation in human A375 cells expressing p53 wild type assessed as increase in intracellular H2O2 level at 0.5 uM after 24 hrs by DCFH-DA staining based fluorescence analysis. It is filed as functional, cell-based. The method in brief:
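A375 cells were treated with 0.5 µM for 0, 12 and 24 h and stained with DCFH-DA to detect intracellular H2O2.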

The test system of series [2] is A-375. As to the kind of experiment: Induction of DNA lesion in human A375 cells expressing p53 wild type assessed as increase in 8-oxoguanine expression at 0.5 uM after 24 hrs by immunohistochemical analysis. It is filed as functional, cell-based. The method in brief: (§1)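 A375 cells on coverslips (1 × 10^4) were treated with 0.5 µM for 24 h. Cells were fixed in 4% formaldehyde for 5 min at 4 °C, permeabilized with 0.5% Triton X-100, and blocked with 5% BSA at 37 °C for 45 min. Primary antibodies were applied for 1 h at RT: mouse anti-p-ATR and anti-p-ATM 1:1000, anti-8-oxoguanine 1:250, COX IV and cytochrome c 1:1000. Secondary antibodies (rhodamine for 8-oxoguanine) followed for 30 min. DAPI counterstain.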

In series [3] the test system is A-375. As to the kind of experiment: Induction of apoptosis in human A375 cells expressing p53 wild type assessed as increase in p53 levels at 0.5 uM after 24 hrs by western blot analysis. It counts as functional, cell-based. The method in brief:
(§2)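 A375 cells were exposed to 0.5 µM for 24 h, and lysates were immunoblotted with specific antibodies (p53, Cdc25c, p-Chk1, Bcl-xL, PARP, caspase-3). GAPDH served as loading control. Three independent experiments.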
A general note: In western blotting, separated proteins are transferred to a membrane and probed.

Series [4] concerns A-375. The series can be described thus: Induction of apoptosis in human A375 cells expressing p53 wild type assessed as decrease in Bcl-xl levels at 0.5 uM after 24 hrs by western blot analysis. It counts as functional, cell-based. The method in brief:
as §2

The test system of series [5] is A-375. As to the kind of experiment: Induction of apoptosis in human A375 cells expressing p53 wild type assessed as increase in cleaved caspase-3 levels at 0.5 uM after 24 hrs by western blot analysis. It is filed as functional, cell-based. The method in brief:
as §2

For series [6], the system named is A-375. As to the kind of experiment: Induction of apoptosis in human A375 cells expressing p53 wild type assessed as decrease in mitochondrial membrane potential at 0.5 uM after 12 hrs by DiOC6 dye based flow cytometry. It counts as functional, cell-based. The method in brief: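 A375 cells were treated with 0.5 µM for 0, 12 and 24 h, labeled with DiOC6 and analyzed by flow cytometry. Three independent experiments.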

Series [7] deals with A-375. As to the kind of experiment: Induction of apoptosis in human A375 cells expressing p53 wild type assessed as increase release of cytochrome c from mitochondria to cytosol at 0.5 uM after 24 hrs by immunofluorescence analysis. It is filed as functional, cell-based. The method in brief:
as §1

The test system of series [8] is A-375. The series can be described thus: Induction of apoptosis in human A375 cells expressing p53 wild type assessed as lysosomal H+ concentration at 0.5 uM after 24 and 48 hrs by flow cytometric analysis. It counts as functional, cell-based. The method in brief:
(§3)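 Cells were loaded with LysoTracker Green (75 nM) for 15 min at 37 °C before treatment with 0.5 µM for the indicated times. After washing, mean fluorescence was quantified by flow cytometry. For p53 knockdown, A375 cells (6 × 10^4/well, antibiotic-free DMEM) were transfected with 30 nM tp53 siRNA or non-target siRNA using Lipofectamine RNAiMAX and harvested at 24 h.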
For orientation: A flow cytometer gives signals particle by particle.

The subject of series [9] is RPMI-7951. The series can be described thus: Induction of apoptosis in human RPMI7951 cells expressing p53 mutant assessed as decrease in lysosomal H+ concentration at 0.5 uM after 24 and 48 hrs by flow cytometric analysis. It is filed as functional, cell-based. The method in brief:
as §3

Series [10] concerns RPMI-7951. As to the kind of experiment: Induction of apoptosis in human RPMI7951 cells expressing p53 mutant assessed as increased release of cathepsin D to cytosol at 0.5 uM by immunofluorescent staining analysis. It is filed as functional, cell-based. The method in brief: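 RPMI7951 cells on coverslips (1 × 10^4) were treated with 0.5 µM for 24 h. Immunofluorescence steps: fixation in 4% formaldehyde, permeabilization with 0.5% Triton X-100, blocking with 5% BSA. Primary antibodies: rabbit anti-cathepsin D and mouse anti-LAMP-1 at 1:500, cytochrome c and COX IV at 1:1000, 1 h at RT. Secondary antibodies for 30 min. DAPI counterstain.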

Another series has as its system Mus musculus. As to the kind of experiment: Toxicity in ICR mouse xenografted with mouse B16 cells assessed as change in body weight at 2 to 4 mg/kg, iv. It is filed as organism-based. As to conditions: in vivo. The method in brief:
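Female ICR mice, seven weeks old, inoculated s.c. in the footpad with 1 × 10^6 B16 cells in 20 µl PBS. Once tumors reached a mean diameter of 4-7 mm (day 0), mice were randomized into groups of three and dosed i.v. at 0, 2, 4 mg/kg. Two perpendicular tumor diameters and body weight were taken at least 3 times weekly. T/C% was calculated from relative tumor volume; body weight is expressed as % of day 0. Statistics by t-test.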

Series [11] can be described thus: Cytotoxicity against human RPMI7951 cells expressing p53 mutant assessed as cell viability at 1 uM after 24 hrs by MTT assay. It counts as functional. As to conditions: RPMI-7951, 24 h, read-out: Activity. The method in brief:
(§4)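 Cells were exposed to compound at 1 µM for 24 h, then growth and viability were read by MTT assay. Media: A375 in DMEM; RPMI7951 and MCF-7 in MEM; A549 in RPMI1640; H1299 in DMEM-F12; all with 10% FCS and penicillin/streptomycin, at 37 °C and 5% CO2. Fibroblasts came from adult foreskin. DMSO stocks were 10 mM.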
A general note: Tetrazolium assays rely on reduction of a dye to a coloured formazan, in cell work by metabolically active cells.

The nature of series [12]: Cytotoxicity against p53 knockout human H1299 cells assessed as cell viability at 1 uM after 24 hrs by MTT assay. As to conditions: NCI-H1299, 24 h, read-out: Activity. It counts as functional. The method in brief: as §4

As for `COc1cc2c(cc1OCCCCOc1cc(OC)c(OC)c(OC)c1)N=C[C@@H]1CCCN1C2=O`, the result with A-375 [1], in the series with A-375 [2], with A-375 [3], with A-375 [4], in the series with A-375 [5] and with A-375 [6] was Active. Moreover, the outcome in the series on A-375 [7], in the series with RPMI-7951 [9] and in the series on RPMI-7951 [10] was Active. The outcome in the series with A-375 [8] was inactive. In addition, the Activity result in the series on Mus musculus is reported as “Non-toxic”. For the same compound, the figures for the viability at 1 µM in series [11] and in series [12] were 62.3% and 73%, respectively.
